Sampled rows, rich in hits. Any-hit rate of the full collection: about 2.6%.
ASAP1 GAP inh: inhibitors of human ASAP1 ArfGAP activity; Q9ULH1; ASAP1-stimulated ARF1 GTP hydrolysis, GDP FP detection; inhibition, % at 16.5 µM; actives 0.19% (n = 360,000); AID 624377; in the data active = inhibition above about 25%;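 also: 0% = vehicle with enzyme and substrate and 100% = no enzyme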
PHOSPHO1 block: blocks human PHOSPHO1 phosphatase activity | Q8TCT1 | recombinant PHOSPHO1, absorbance phosphatase assay | inhibition, % at 13.3 µM | actives 1.1% (n = 290,000) | AID 1565; in the data active = inhibition above about 60%
Target sequence (Q8TCT1 whole entry, looked up): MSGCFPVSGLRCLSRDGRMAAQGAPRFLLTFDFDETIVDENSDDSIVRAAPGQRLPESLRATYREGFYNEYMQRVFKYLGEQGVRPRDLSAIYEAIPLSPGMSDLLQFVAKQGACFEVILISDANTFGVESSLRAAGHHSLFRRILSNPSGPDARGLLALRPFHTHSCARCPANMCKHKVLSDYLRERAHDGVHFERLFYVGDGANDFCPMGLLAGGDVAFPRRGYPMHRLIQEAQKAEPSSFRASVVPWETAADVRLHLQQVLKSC
VIM-2 inhibitor: blocks Pseudomonas aeruginosa VIM-2 metallo-beta-lactamase. inhibition, % at 5.6 µM. purified VIM-2, nitrocefin hydrolysis, epi-absorbance fluorescence. actives 0.89% (n = 290,000);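 active = inhibition above the mean of all tested compounds plus 3 SD, cutoff set per screening run, cut at about 7.5% in these data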;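 also: red hydrolysis product quenches plate fluorescence so inhibitors raise well fluorescence; 0% = enzyme with DMSO and 100% = DMSO without enzyme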
ARFGAP1 inhibitor: rat ARFGAP1 inhibition | inhibition, % at 16.5 µM | Arfgap1-stimulated ARF1 GTP hydrolysis, GDP FP detection | AID 651572 | actives 0.26% (n = 360,000);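 active = inhibition above a per-plate limit, mean inhibition of low control wells plus 3 SD, cut at about 25% in these data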;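 also: 0% = DMSO wells with enzyme and 100% = wells lacking Arfgap1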
Target sequence (Q62848 1-136 limits assumed): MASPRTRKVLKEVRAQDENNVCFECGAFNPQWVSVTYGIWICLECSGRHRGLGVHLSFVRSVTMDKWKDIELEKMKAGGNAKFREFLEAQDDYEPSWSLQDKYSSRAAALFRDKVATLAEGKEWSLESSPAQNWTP
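Assay system: purified rat His6-Arfgap1 residues 1-136 (GAP domain); Reagent: human Δ17 ARF1 bound to GTP; Dosing: 16.5 µM single point, 1.26% DMSO; Times: GTP hydrolysis reaction 2 h at 25 °C; Signal: FP, GDP Alexa 633 tracer displaced from anti-GDP antibody, 620/688 nm; Measure: % inhibition from polarization.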
Calb FLC: affects C. albicans growth with fluconazole; growth inhibition, % (test concentration not listed); actives 0.57% (n = 300,000); C. albicans CaCi-2 + fluconazole, Alamar Blue growth, 48 h;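 active = growth inhibition above about 58% in most replicates, limit read from the data, passing the limit was not always enough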;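 also: all wells also contain fluconazole at 8 µg/ml as a sub-toxic cotreatment; 0% = median of DMSO wells and 100% = median of geldanamycin control wells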
IMP-1 inh: inhibitors of Pseudomonas aeruginosa IMP-1 metallo-beta-lactamase. purified IMP-1, nitrocefin hydrolysis, epi-absorbance fluorescence. inhibition, % at 5.6 µM. actives 0.45% (n = 290,000). AID 1556;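 active = inhibition above the mean plus 3 SD of all compounds in the same screening run, cut at about 4.5% in these data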;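 also: 0% = IMP-1 with DMSO and 100% = DMSO wells lacking enzyme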
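Assay system: purified recombinant IMP-1 beta-lactamase. Input: IMP-1 0.2 nM before substrate addition. Buffer or medium: Zinc- and detergent-supplemented HEPES buffer, pH 7.1. Schedule: 25 °C, 15 min preincubation, 25 min reaction. Signal: Epi-absorbance fluorescence, 480 nm excitation, 530 nm emission. Evaluation: percent inhibition from optical density relative to buffer-blank wells.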
ARFGAP1 inh conf: rat ARFGAP1 inhibition, confirmed | shares compounds with ARFGAP1 inhibitor | ARFGAP1-stimulated ARF1 GTP hydrolysis, GDP tracer FP | inhibition, % at 16.5 µM | actives 30% (n = 890) | AID 651608;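 active = average inhibition over triplicates above the hit cutoff set in the earlier primary screen, cut at about 25% in these data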;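 also: 0% = Arfgap1 plus ARF1-GTP with DMSO and 100% = wells lacking Arfgap1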
* hit, by the source's call; x = no result given.

SMILES	ASAP1 GAP inh	PHOSPHO1 block	VIM-2 inhibitor	ARFGAP1 inhibitor	Calb FLC	IMP-1 inh	ARFGAP1 inh conf
O=C(Oc1cccnc1)c1ccccc1[N+](=O)[O-]	-13.7	2.4	-2.1	25.4*	24.4	-3.0	6.0
OCCc1ccc(NCCc2cccs2)cc1	2.7	x	x	1.6	x	x	x
Cc1ncsc1C(=O)N1N=C2/C(=C/c3ccccc3)CCCC2C1c1ccccc1 (configuration not stated)	-6.0	29.8	-0.9	29.6*	4.4	-1.6	-2.4
CCn1c2ccccc2c2nnc(SCC(N)=O)nc21	-4.8	34.9	4.9	13.6	-0.6	-5.5	x
C=CCOC(=O)Nc1nc(CCNC(=O)OC(C)(C)C)c(C(=O)O)s1	8.0	x	x	-2.1	x	x	x
O=C(NC(=S)NCc1ccccc1)c1ccc(Br)cc1	4.3	x	x	-2.4	-15.4	x	x
COc1ccc(C(=O)/C=C/c2ccc(O)cc2)c(O)c1C/C=C(\C)CCC=C(C)C	17.6	x	x	24.9*	x	x	14.4
CCOc1ccc(Nc2nc(N3CCOCC3)nc(N3CCOCC3)n2)cc1	1.5	53.9	-3.0	-6.2	-11.1	-5.3	x
COc1ccc(O)c(/C=N/Nc2nc(Nc3ccccc3)nc(-n3nc(C)cc3C)n2)c1	10.6	2.2	-3.7	39.3*	-3.2	-0.7	18.3
Cc1[nH]nc2c1C(c1ccccc1)N(Cc1ccccc1)C2=O (configuration not stated)	0.3	x	x	-3.3	x	x	x
COc1cccc(OCc2cc(C(=O)NC3CCOCC3)no2)c1	2.1	18.1	-1.3	4.7	-14.5	-2.7	x
c1ccc2c(c1)Sc1cnccc1N2CC1CO1 (configuration not stated)	-3.3	x	x	14.3	x	x	x
Oc1ccc(C=NNc2nc3ccccc3s2)c(O)c1	-3.3	x	x	30.1*	x	x	11.2
CCCN1C(=O)c2[nH]nc(-c3ccccc3)c2C1c1ccc(C)cc1 (configuration not stated)	17.3	x	x	8.9	x	x	x
COc1cc(/C=N/NC(=O)c2cc(-c3cccc(Br)c3)nc3ccccc23)cc(OC)c1O	5.6	x	x	27.2*	-10.9	x	6.8
O=c1cc(Nc2cccc(Br)c2)[nH]c(=O)[nH]1	2.6	56.6	-3.5	-6.2	5.0	-2.3	x
CNCCCOc1ccc2c(c1)CCC2	-8.1	-3.0	-2.2	-4.8	3.0	1.5	x
Cc1noc(C)c1NC(=O)N(C)C[C@@H]1OCc2cn(nn2)CCCC(=O)N([C@@H](C)CO)C[C@H]1C	2.9	x	x	-3.0	x	x	x
O=C(CNS(=O)(=O)c1ccc(Br)cc1)N1CCN(c2ccc(F)cc2)CC1	8.5	-13.3	-4.2	27.7*	9.5	-4.9	2.5
Cc1cc2oc(=O)cc(CN3CCN(Cc4ccccc4)CC3)c2cc1O	-4.0	-12.2	-0.9	-1.9	25.6	-1.5	x
O=C(CSc1nc2ccc(Nc3nc(N4CCOCC4)nc(N4CCOCC4)n3)cc2s1)Nc1ccccc1	-0.8	x	x	0.2	x	x	x
Cc1ccc(NC(=O)CSc2nnc(CNC(=O)C34CC5CC(CC(C5)C3)C4)n2-c2ccc(F)cc2)cc1	-2.2	-6.2	-3.5	28.6*	14.7	-4.1	4.1
CCCNc1cc(C)c(C#N)c2nc3ccccc3n12	1.7	-0.8	3.9	-2.0	x	-3.3	x
O=C(CSc1ncccn1)N(Cc1cccnc1)C(CCc1ccccc1)c1nc2ccccc2[nH]1 (configuration not stated)	0.7	x	x	-5.9	x	x	x
CCCN(CCC)CCNC(=O)c1cc2c(-c3ccc(Cl)cc3)nn(C)c2s1	7.2	14.0	-2.4	28.4*	-3.1	-3.5	6.1
SMILES	ASAP1 GAP inh	PHOSPHO1 block	VIM-2 inhibitor	ARFGAP1 inhibitor	Calb FLC	IMP-1 inh	ARFGAP1 inh conf
Cc1nc([N+](=O)[O-])cn1CC(Cl)Cn1cc([N+](=O)[O-])nc1C	12.3	x	x	12.3	x	x	x
O=C(NC1(O)C(=O)c2ccccc2C1=O)c1c(Cl)cccc1Cl	20.6	52.9	-2.4	26.1*	-5.8	-0.6	9.8
CC(=O)N1CCc2c(sc(NC(=O)c3ccc(S(=O)(=O)N(C)CC4CCCO4)cc3)c2C(N)=O)C1 (configuration not stated)	4.1	x	x	28.9*	x	x	0.6
COc1ccccc1NC(=O)CSc1nc(=O)n2cc(C)ccc2n1	0.3	x	x	31.2*	3.3	x	22.7
CCOC(=O)C1=CCN(S(=O)(=O)c2ccc(Cl)cc2)C1c1ccccc1 (configuration not stated)	-3.8	x	x	4.5	x	x	x
O=C(N/N=C/c1cc(Br)ccc1O)Nc1ccccc1	4.9	1.0	0.0	25.4*	-12.3	-2.2	14.2
CS(=O)(=O)N1CCN(c2ccc(NC(=O)c3ccc(-c4ccc(Cl)cc4)o3)cc2)CC1	7.2	13.0	-5.0	-4.8	-2.4	0.2	x
Cc1ccc2nc(SCC(=O)Nc3cccc(F)c3)nc(=O)n2c1	31.8*	x	x	54.4*	-5.9	x	47.3*
